Activity calls are given as the source filed them. No cut-off for these calls is given here.
What was measured:
[1] = Anticancer activity against human UACC257 cells assessed as cell growth level at 10 uM after 48 hrs by sulforhodamine B assay; assay type: functional, UACC-257
[2] = tested on: IGROV-1; test: Anticancer activity against human IGROV1 cells assessed as cell growth level at 10 uM after 48 hrs by sulforhodamine B assay; assay type: functional
[3] = tested on: ACHN; test: Anticancer activity against human ACHN cells assessed as cell growth level at 10 uM after 48 hrs by sulforhodamine B assay; assay type: functional
[4] = tested on: SN12C; test: Anticancer activity against human SN12C cells assessed as cell growth level at 10 uM after 48 hrs by sulforhodamine B assay; assay type: functional
[5] = Anticancer activity against human UO31 cells assessed as cell growth level at 10 uM after 48 hrs by sulforhodamine B assay; assay type: functional, UO-31
[6] = Anticancer activity against human PC3 cells assessed as cell growth level at 10 uM after 48 hrs by sulforhodamine B assay; assay type: functional, PC-3
[7] = tested on: MCF7; test: Anticancer activity against human MCF7 cells assessed as cell growth level at 10 uM after 48 hrs by sulforhodamine B assay; assay type: functional
[8] = tested on: T47D; test: Anticancer activity against human T47D cells assessed as cell growth level at 10 uM after 48 hrs by sulforhodamine B assay; assay type: functional
[9] = tested on: Rattus norvegicus; test: Antidiabetic activity in overnight fasted Wistar rat assessed as reduction in plasma glucose level at 30 mg/kg, po by oral glucose tolerance test; assay type: functional, organism-based; parameters: dose 30 mg/kg
Outline: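 Normal Wistar rats were given a glucose load by the oral glucose tolerance method, and plasma glucose rise was followed after oral test dosing. Glibenclamide was the reference drug. Data are mean ± SEM of six observations versus control, analysed by one-way ANOVA with Dunnett test (p < 0.05, p < 0.01).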

[10] = tested on: Rattus norvegicus; test: Increase in body weight in Wistar rat model of streptozotocin-induced diabetes at 30 mg/kg, po measured over 15 days; assay type: ADME, organism-based; parameters: dose 30 mg/kg, route oral; conditions: in vivo, 360 h
[11] = Anticancer activity against human MOLT4 cells assessed as cell growth level at 10 uM after 48 hrs by sulforhodamine B assay; assay type: functional, MOLT-4
[12] = Anticancer activity against human RPMI8226 cells assessed as cell growth level at 10 uM after 48 hrs by sulforhodamine B assay; assay type: functional, RPMI-8226
[13] = tested on: NCI-H522; test: Anticancer activity against human NCI-H522 cells assessed as cell growth level at 10 uM after 48 hrs by sulforhodamine B assay; assay type: functional
[14] = Anticancer activity against human HCC2998 cells assessed as cell growth level at 10 uM after 48 hrs by sulforhodamine B assay; assay type: functional, HCC 2998
[15] = tested on: HT-29; test: Anticancer activity against human HT-29 cells assessed as cell growth level at 10 uM after 48 hrs by sulforhodamine B assay; assay type: functional
[16] = tested on: M14; test: Anticancer activity against human M14 cells assessed as cell growth level at 10 uM after 48 hrs by sulforhodamine B assay; assay type: functional
[17] = tested on: Rattus norvegicus; test: Antidiabetic activity in Wistar rat model of streptozotocin-induced diabetes assessed as reduction in plasma glucose level at 30 mg/kg, po and dosage repeated for 15 days by GOD-POD method; assay type: functional, organism-based; parameters: dose 30 mg/kg

| SMILES | Activity [1] [%] | Activity [2] [%] | Activity [3] [%] | Activity [4] [%] | Activity [5] [%] | Activity [6] [%] | Activity [7] [%] | Activity [8] [%] | inhibition [9] | Activity [10] | Activity [11] [%] | Activity [12] [%] | Activity [13] [%] | Activity [14] [%] | Activity [15] [%] | Activity [16] [%] | inhibition [17] |
| --- | --- | --- | --- | --- | --- | --- | --- | --- | --- | --- | --- | --- | --- | --- | --- | --- | --- |
| Cc1ccc(NC(=O)NS(=O)(=O)c2ccc(N3N=C(c4cccs4)CC3c3ccc(C)s3)cc2)cc1 (configuration not stated) | 61.42 | 107.76 | 96.6 | 111.21 | 85.69 | 86.34 | 97.09 | 78.79 | Active | Toxic | 94.41 | 83.37 | 91.51 | 108.61 | 127.85 | 58.39 | – |
| COc1ccc(NC(=O)NS(=O)(=O)c2ccc(N3N=C(c4cccs4)CC3c3ccc(C)s3)cc2)cc1 (configuration not stated) | 49.98 | 108.05 | 93.16 | 111.79 | 87.18 | 96.33 | 99.04 | 85.68 | Active | – | 94.7 | 95.29 | 87.33 | 111.31 | 119.52 | 52.12 | Active |

From ChEMBL document CHEMBL3351675, “Novel benzenesulfonylureas containing thiophenylpyrazoline moiety as potential antidiabetic and anticancer agents” (Bioorg Med Chem Lett, 2014)
